This note sets out measurements from PMC4075987 (Biochemistry, 2014).

Assay [1] has as its target T1, apo-FbpABp (Bordetella pertussis, UniProt Q7VXW9).
T1 sequence (Q7VXW9 31-349): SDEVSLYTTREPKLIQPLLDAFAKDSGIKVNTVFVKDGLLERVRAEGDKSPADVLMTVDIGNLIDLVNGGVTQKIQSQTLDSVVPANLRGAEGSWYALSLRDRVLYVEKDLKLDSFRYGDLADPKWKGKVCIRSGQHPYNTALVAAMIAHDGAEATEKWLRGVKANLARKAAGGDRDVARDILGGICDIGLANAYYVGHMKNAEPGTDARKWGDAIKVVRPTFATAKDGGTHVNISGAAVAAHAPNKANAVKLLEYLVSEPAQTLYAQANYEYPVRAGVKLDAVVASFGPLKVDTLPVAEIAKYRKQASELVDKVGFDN
Format: binding.

In assay [2] the target is T1, apo-FbpABp. As to the kind of experiment: UV-vis spectral difference experiment between apo-DFB and apo-FbpABp. Format: binding. The note with it: results not shown.
The subject of the next assay is FbpABp. In kind it is binding, Bordetella pertussis. The note with it: absence of a suitable synergistic anion. A digest of the protocol:
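Recombinant B. pertussis FbpA was made periplasmically in B. bronchiseptica ΔfbpA grown in iron-depleted Stainer–Scholte medium at 35 °C, then osmotic-shock extracted and DEAE-purified. Apo-protein took 50 equiv carbonate/oxalate (30 min) then 10 equiv Fe(ClO4)3 (overnight, 4 °C, filtered), or 10 equiv citrate/NTA then 2 equiv 1:1 Fe-anion. Iron was titrated to maximal CT band, dialysed, then competed against EDTA; pH 6.5 MES/NaCl.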

Assay [3] concerns the target T1, apo-FbpABp. To be noted: pH 6.5, 50 mM MES, 100 mM NaCl; monitored 3 h.
[4] abbreviates: read-out: Kd (apparent Fe3+-siderophore/apo-FbpABp dissociation constant, eq 3), ferric siderophore complex, one-site model, 50 mM MES, 100 mM NaCl, pH 6.5, room temperature.

“Also recorded” adds a separate entry of the source. Read-outs that look alike come from different tables or passages of the source. Square brackets hold non-standard residues; d marks the D form. Peptide text beside a SMILES is read from it. Orn(N5-OH,N5-Ac) = CC(=O)N(O)CCC[C@H](N)C(=O)O

Molecule `CC(=O)N(O)CCCCCNC(=O)CCC(=O)N(O)CCCCCNC(=O)CCC(=O)N(O)CCCCCN` [DFB, desferrioxamine B] returned a Kd on apo-FbpABp [1] of about 1 µM. Moreover, on apo-FbpABp [2], the “binding of apo-siderophore by apo-FbpABp” value was “not able to bind an apo-siderophore effectively”.

In the case of `O=C1CCC(=O)N(O)CCC(O)CNC(=O)CCC(=O)N(O)CCC(O)CN1` (centres unmarked) [ALC, alcaligin], the Kd at apo-FbpABp [1] (setting [4]) was about 0.1 µM.

On apo-FbpABp [1], `O=C(N[C@H]1COC(=O)[C@@H](NC(=O)c2cccc(O)c2O)COC(=O)[C@@H](NC(=O)c2cccc(O)c2O)COC1=O)c1cccc(O)c1O` [ENT, enterobactin] gave a Kd of about 1 µM. In addition, at apo-FbpABp [1] (apo-siderophore, final protein:apo-siderophore 1:4 (ALC), 1:2 (ENT)), the “quenching of apo-protein fluorescence emission band by apo-siderophore” value is listed as under 16%.

For `CC(=O)N([O-])CCC[C@@H]1NC(=O)CNC(=O)CNC(=O)CNC(=O)[C@H](CCCN([O-])C(C)=O)NC(=O)[C@H](CCCN([O-])C(C)=O)NC1=O.[Fe+3]` [FC, ferrichrome] (cyclo(GGG[Orn(N5-OH,N5-Ac)][Orn(N5-OH,N5-Ac)][Orn(N5-OH,N5-Ac)])), the Kd on apo-FbpABp [1] (setting [4]) is about 1 µM.

In the case of `[Fe+3]` [Fe^3+, Ferric iron], in the assay on FbpABp, the “Fe3+ sequestration by FbpABp” value is “No Fe^3+ sequestration was observed”.

For the molecule ferric-alcaligin [Fe2(ALC)3], the “Qmax (maximum % quenching)” value on apo-FbpABp [1] (ferric siderophore complex, emission 352 nm, excitation 297 nm, pH 6.5) is listed as about 80%. Further, the “blue shift of FbpABp emission band” value at apo-FbpABp [1] (on addition of ferric siderophore to apo-FbpABp) was about 8 nm. Also, the Kd on apo-FbpABp [1] (setting [4]) amounted to 0.13 ± 0.04 µM. For the same molecule, the “change of ferric siderophore CT band after addition of apo-FbpABp” value on apo-FbpABp [3] is recorded as “shift in λmax from 428 nm (CT band for Fe2ALC3) to 410 nm; also recorded: λmax shifted from 428 to 410 nm”.
